Reference: ChEMBL document CHEMBL3091324, “The optimization of aminooxadiazoles as orally active inhibitors of Cdc7” (Bioorg Med Chem Lett, 2013)
≈ marks a conversion by molar mass, not a printed value.

How the values were obtained:
[1] = target: CDC7/DBF4 (Cell division cycle 7-related protein kinase/Activator of S phase kinase) (Homo sapiens, UniProt O00311); experiment: Inhibition of Cdc7/Dbf4 (unknown origin)-mediated MCM2 phosphorylation at Ser53 by protein A amplified luminescent proximity homogeneous assay; assay type: protein-complex assay
[2] = target: Cyclin-dependent kinase 2/cyclin E1 (Homo sapiens, UniProt P24941); experiment: Inhibition of CDK2/cyclin E (unknown origin) using ULight peptide as substrate by HTRF assay; assay type: protein-complex assay
[3] = Intrinsic clearance in human liver microsomes; assay type: ADME; conditions: read-out: CLH
[4] = target: Cell division cycle 7-related protein kinase (Homo sapiens, UniProt O00311); experiment: Inhibition of Cdc7-mediated MCM2 phosphorylation at Ser53 in human HCT116 cells after 14 hrs by immunostaining assay; assay type: cell-based, HCT-116
[5] = Intrinsic clearance in rat liver microsomes; assay type: ADME; conditions: read-out: CLH
[6] = organism: Homo sapiens; experiment: Selectivity ratio of IC50 for CDK2/cyclin E (unknown origin) to IC50 for Cdc7/Dbf4 (unknown origin)
[7] = target: CDK9/cyclin T1 (Homo sapiens, UniProt P50750); experiment: Inhibition of CDK9/cyclin T1 (unknown origin) using 4eBP1 ULight peptide as substrate by HTRF assay; assay type: protein-complex assay
[8] = target: Cyclin-dependent kinase 1/cyclin B1 (Homo sapiens, UniProt P06493); experiment: Inhibition of CDK1/cyclin B (unknown origin) by HTRF assay; assay type: protein-complex assay
[9] = Mean residence time in rat at 2 mg/kg, iv and 2 mg/kg, po; assay type: ADME, organism-based; conditions: in vivo
[10] = Oral bioavailability rat in 2 mg/kg; assay type: ADME, organism-based; conditions: in vivo
[11] = tested on: Mus musculus; experiment: In vivo inhibition of Cdc7 in tumor of NCR/nude mouse xenografted with human HCT116 cells assessed as remaining Ser53 phosphorylated MCM2 level at 100 mg/kg, po measured at 16 hrs relative to control; assay type: functional, HCT-116
Outline: (§1)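 Female NCR/nude mice (n = 3 per group) given single oral dose of 100 mg/kg; pMCM2 levels measured at 6 and 16 h, expressed as % remaining versus vehicle control group; significance by one-way ANOVA with Dunnett's test.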

[12] = tested on: Mus musculus; experiment: In vivo inhibition of Cdc7 in tumor of NCR/nude mouse xenografted with human HCT116 cells assessed as remaining Ser53 phosphorylated MCM2 level at 100 mg/kg, po measured at 6 hrs relative to control; assay type: functional, HCT-116; outline: as §1
[13] = tested on: Plasma; experiment: Unbound plasma concentration in NCR/nude mouse xenografted with human HCT116 cells at 100 mg/kg, po measured at 16 hrs by LC-MS analysis; assay type: ADME, organism-based, HCT-116; set-up: dose 100 mg/kg, route oral; conditions: in vivo
Outline: (§2)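 Female NCR/nude mice (n = 3) dosed orally at 100 mg/kg; plasma sampled at 6 and 16 h; unbound concentration calculated from total plasma concentration and percent free fraction in mouse plasma.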

[14] = Solubility of the compound in simulated intestinal fluid; assay type: ADME
[15] = tested on: Plasma; experiment: Unbound plasma concentration in NCR/nude mouse xenografted with human HCT116 cells at 100 mg/kg, po measured at 6 hrs by LC-MS analysis; assay type: ADME, organism-based, HCT-116; set-up: dose 100 mg/kg, route oral; conditions: in vivo; outline: as §2
[16] = tested on: HCT-116; experiment: Cytotoxicity against human HCT116 cells assessed as cell viability after days by CellTiterGlo assay; assay type: functional, cell-based
Outline: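 HCT-116 cells exposed to compound for 4 d; cell viability IC50 determined.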

[17] = tested on: Mus musculus; experiment: In vivo inhibition of Cdc7-mediated MCM2 phosphorylation at Ser53 in tumor of NCR/nude mouse xenografted with human HCT116 cells at 100 mg/kg, po; assay type: functional, organism-based; set-up: dose 100 mg/kg; conditions: HCT-116, TDE = time-dependent effect; outline: as §1
[18] = Clearance in rat at 2 mg/kg, iv and 2 mg/kg, po; assay type: ADME, organism-based; conditions: in vivo
[19] = Volume of distribution at steady state in rat at 2 mg/kg, iv and 2 mg/kg, po; assay type: ADME, organism-based; conditions: in vivo, read-out: Vdss
[20] = Volume of distribution at steady state in rat at 1 mg/kg, iv and 5 mg/kg, po; assay type: ADME, organism-based; conditions: in vivo, read-out: Vdss
[21] = Clearance in rat at 1 mg/kg, iv and 5 mg/kg, po; assay type: ADME, organism-based; conditions: in vivo
[22] = Mean residence time in rat at 1 mg/kg, iv and 5 mg/kg, po; assay type: ADME, organism-based; conditions: in vivo
[23] = Oral bioavailability rat in 5 mg/kg; assay type: ADME, organism-based; conditions: in vivo

Chain of CDC7/DBF4 (Cell division cycle 7-related protein kinase/Activator of S phase kinase) (Q9UBU7 whole entry): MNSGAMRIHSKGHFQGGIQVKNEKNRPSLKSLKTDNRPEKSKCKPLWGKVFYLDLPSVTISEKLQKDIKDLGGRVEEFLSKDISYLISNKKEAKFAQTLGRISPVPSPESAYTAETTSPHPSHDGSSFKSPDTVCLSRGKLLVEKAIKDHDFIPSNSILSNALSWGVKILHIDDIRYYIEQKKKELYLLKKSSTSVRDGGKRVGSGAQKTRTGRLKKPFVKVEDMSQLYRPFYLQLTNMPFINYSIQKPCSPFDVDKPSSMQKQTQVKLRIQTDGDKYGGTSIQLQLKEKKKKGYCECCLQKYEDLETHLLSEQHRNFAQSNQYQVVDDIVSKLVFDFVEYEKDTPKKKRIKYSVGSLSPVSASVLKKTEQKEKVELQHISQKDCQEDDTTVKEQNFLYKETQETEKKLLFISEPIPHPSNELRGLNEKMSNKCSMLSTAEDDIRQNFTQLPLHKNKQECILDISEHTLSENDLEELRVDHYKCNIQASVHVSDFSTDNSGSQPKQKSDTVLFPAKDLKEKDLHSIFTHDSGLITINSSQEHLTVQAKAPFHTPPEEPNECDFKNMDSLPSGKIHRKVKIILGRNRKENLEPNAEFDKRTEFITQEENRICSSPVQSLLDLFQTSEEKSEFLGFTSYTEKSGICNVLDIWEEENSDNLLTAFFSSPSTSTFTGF
Chain of CDC7/DBF4 (Cell division cycle 7-related protein kinase/Activator of S phase kinase) (O00311 whole entry): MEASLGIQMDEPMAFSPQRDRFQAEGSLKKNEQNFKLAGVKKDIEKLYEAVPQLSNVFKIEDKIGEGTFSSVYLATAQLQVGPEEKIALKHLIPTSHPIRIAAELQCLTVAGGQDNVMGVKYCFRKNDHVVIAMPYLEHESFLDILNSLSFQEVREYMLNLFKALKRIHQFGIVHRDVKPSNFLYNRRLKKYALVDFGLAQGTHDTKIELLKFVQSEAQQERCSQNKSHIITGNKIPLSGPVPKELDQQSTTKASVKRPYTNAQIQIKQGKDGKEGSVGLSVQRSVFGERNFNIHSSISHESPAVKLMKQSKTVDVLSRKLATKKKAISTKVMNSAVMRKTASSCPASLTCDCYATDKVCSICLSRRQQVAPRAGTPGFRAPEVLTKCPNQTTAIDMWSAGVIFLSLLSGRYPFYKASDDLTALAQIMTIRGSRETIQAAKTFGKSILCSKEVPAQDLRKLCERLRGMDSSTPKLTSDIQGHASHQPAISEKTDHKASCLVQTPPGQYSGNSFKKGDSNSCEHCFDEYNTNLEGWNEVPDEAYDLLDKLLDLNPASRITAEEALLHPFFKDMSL
Chain of Cyclin-dependent kinase 1/cyclin B1 (P06493 whole entry): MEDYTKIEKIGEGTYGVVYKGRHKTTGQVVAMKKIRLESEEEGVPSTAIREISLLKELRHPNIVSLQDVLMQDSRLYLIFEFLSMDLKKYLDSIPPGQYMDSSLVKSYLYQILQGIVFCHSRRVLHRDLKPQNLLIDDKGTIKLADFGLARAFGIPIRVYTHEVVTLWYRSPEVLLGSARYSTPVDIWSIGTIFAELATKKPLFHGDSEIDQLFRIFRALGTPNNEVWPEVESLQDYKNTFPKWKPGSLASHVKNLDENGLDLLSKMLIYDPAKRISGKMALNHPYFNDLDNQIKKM
Chain of Cyclin-dependent kinase 1/cyclin B1 (P14635 whole entry, further chain): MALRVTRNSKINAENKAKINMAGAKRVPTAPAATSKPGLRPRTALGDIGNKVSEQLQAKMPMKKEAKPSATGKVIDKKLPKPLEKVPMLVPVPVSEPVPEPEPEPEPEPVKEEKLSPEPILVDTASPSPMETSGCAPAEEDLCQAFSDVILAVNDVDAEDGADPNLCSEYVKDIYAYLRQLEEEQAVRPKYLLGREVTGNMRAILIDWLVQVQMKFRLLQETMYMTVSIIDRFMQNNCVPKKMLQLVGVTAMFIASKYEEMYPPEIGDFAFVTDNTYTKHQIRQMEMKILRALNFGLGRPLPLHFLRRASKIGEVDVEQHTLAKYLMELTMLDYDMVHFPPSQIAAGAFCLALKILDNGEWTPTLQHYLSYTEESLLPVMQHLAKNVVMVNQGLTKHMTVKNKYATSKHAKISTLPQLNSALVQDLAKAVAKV
Chain of Cell division cycle 7-related protein kinase (O00311 whole entry): as the sequence (O00311 whole entry) above
Chain of CDK9/cyclin T1 (O60563 whole entry): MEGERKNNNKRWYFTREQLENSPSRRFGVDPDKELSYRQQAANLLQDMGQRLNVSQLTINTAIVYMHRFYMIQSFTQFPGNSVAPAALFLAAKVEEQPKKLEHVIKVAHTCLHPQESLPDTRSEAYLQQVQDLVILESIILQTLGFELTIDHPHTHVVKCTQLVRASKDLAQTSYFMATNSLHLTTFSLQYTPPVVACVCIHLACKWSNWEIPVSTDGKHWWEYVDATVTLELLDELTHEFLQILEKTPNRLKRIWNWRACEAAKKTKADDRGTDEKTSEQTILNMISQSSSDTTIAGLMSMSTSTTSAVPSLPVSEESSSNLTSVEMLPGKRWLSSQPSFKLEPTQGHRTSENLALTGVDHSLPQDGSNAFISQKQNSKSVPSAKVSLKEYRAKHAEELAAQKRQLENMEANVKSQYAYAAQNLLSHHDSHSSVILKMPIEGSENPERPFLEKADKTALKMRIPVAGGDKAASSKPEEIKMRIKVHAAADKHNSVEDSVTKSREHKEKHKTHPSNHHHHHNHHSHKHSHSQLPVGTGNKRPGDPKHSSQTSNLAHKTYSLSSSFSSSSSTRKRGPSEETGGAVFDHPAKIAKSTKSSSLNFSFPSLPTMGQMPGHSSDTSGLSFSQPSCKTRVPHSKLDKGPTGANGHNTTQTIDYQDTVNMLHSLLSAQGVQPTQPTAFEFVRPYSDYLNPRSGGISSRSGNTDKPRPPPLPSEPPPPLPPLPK
Chain of CDK9/cyclin T1 (P50750 whole entry): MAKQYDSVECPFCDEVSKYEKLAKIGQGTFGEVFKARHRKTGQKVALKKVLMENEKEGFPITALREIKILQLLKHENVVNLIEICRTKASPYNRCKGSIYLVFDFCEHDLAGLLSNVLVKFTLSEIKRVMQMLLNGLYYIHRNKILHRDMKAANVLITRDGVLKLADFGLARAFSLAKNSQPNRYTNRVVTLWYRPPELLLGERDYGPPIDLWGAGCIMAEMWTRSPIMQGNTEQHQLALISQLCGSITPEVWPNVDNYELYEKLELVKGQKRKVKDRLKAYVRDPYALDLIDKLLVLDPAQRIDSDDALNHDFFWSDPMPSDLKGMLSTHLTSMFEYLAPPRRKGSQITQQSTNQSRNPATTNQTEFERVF

| Structure (SMILES) | IC50 [1] [nM] | IC50 [2] [nM] | microsomal CLint [3] [µL/min/mg] | IC50 [4] [nM] | microsomal CLint [5] [µL/min/mg] | IC50 [7] [nM] | IC50 [8] [nM] | further results |
| --- | --- | --- | --- | --- | --- | --- | --- | --- |
| Fc1ccc(CNc2nnc(-c3c[nH]c4ncccc34)o2)cc1 | 25 | 98 | 47 | 690 | 58 | – | – | Ratio IC50 [6]: 4 |
| c1ccc([C@H](Nc2nnc(-c3c[nH]c4ncccc34)o2)C2CC2)cc1 | 1 | 1600 | 56 | 71 | 31 | – | – | – |
| Fc1cccc(CNc2nnc(-c3c[nH]c4ncccc34)o2)c1 | 10 | 61 | 54 | 580 | 71 | – | – | Ratio IC50 [6]: 6 |
| Fc1ccccc1[C@H](Nc1nnc(-c2c[nH]c3ncncc23)o1)C1CC1 | 1.5 | 750 | < 14 | 130 | 34 | 880 | > 50000 | – |
| Fc1ccccc1CNc1nnc(-c2c[nH]c3ncccc23)o1 | 35 | 580 | 32 | 1600 | 46 | – | – | Ratio IC50 [6]: 17 |
| O=C1Cc2cc(-c3nnc(NCc4ccccc4)o3)ccc2N1 | 770 | 33000 | < 14 | > 50000 | < 14 | – | – | – |
| Fc1ccc2c(-c3nnc(N[C@@H](c4cccnc4F)C4CC4)o3)c[nH]c2n1 | 3.9 | 4000 | < 14 | 250 | 413 | 2400 | > 50000 | – |
| c1cnc2[nH]cc(-c3nnc(NCc4ccncc4)o3)c2c1 | 110 | 350 | < 14 | 12000 | 37 | – | – | – |
| Fc1cc2cc(-c3nnc(NCc4ccccc4)o3)ccc2cn1 | 10 | 6800 | 49 | 3200 | 56 | – | – | – |
| Fc1cnccc1[C@H](Nc1nnc(-c2c[nH]c3ncccc23)o1)C1CC1 | 1.8 | 1900 | 27 | 60 | 45 | 940 | > 50000 | MRT [9]: 1.4 h; bioavailability [10]: 14%; Remaining Ser53 phospho-MCM2 vs control [11]: 24%; Remaining phospho-MCM2 (% of control) [12]: 62%; Cp(f) [13]: 450 nM; solubility [14]: 200 µg/mL (≈ 571 µM); Cp(f) [15]: 2000 nM; IC50 [16]: 5700 nM; Activity [17]: tde; clearance [18]: 75 mL/min/kg; Vd [19]: 6.1 L/kg |
| Fc1ncccc1[C@H](Nc1nnc(-c2c[nH]c3ncccc23)o1)C1CC1 | 0.69 | 490 | 21 | 51 | 80 | 120 | 7300 | Remaining Ser53 phospho-MCM2 vs control [11]: 41%; Vd [20]: 5.9 L/kg; clearance [21]: 75 mL/min/kg; Remaining phospho-MCM2 (% of control) [12]: 40%; Cp(f) [13]: 70 nM; solubility [14]: 200 µg/mL (≈ 571 µM); MRT [22]: 1.3 h; Cp(f) [15]: 1300 nM; bioavailability [23]: 41%; IC50 [16]: 1800 nM |
| c1cncc(CNc2nnc(-c3c[nH]c4ncccc34)o2)c1 | 190 | 610 | < 14 | 7100 | 30 | – | – | – |
| O=c1[nH]c2ccc(-c3nnc(NCc4ccccc4)o3)cc2o1 | 590 | 47000 | 69 | > 50000 | 30 | – | – | – |
